UPR CHOP act: activators of apoptotic CHOP UPR arm, primary screen, cell-based, CHO-CHOP luciferase reporter, luminescence, uHTS | 330,000 tested, 0.34% active | activation, % at 10 µM | UPR activation; percent of tunicamycin response over DMSO baseline;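 active = at 10 µM dose, activation of 40% or more, normalized to positive control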;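 also: 100% = tunicamycin at 10 µg/mL and 0% = DMSO alone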
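Material: CHO-CHOP cells, stable luciferase reporter of PERK-eIF2a-CHOP signalling; quantity: 500 reporter cells seeded per well; buffer or medium: F12 medium containing 10% fetal bovine serum; compound: one dose, 10 µM in 0.5% DMSO; incubation: 6 h compound treatment, 37 °C; measured by: Steady-Glo luciferase luminescence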
UPR XBP1 act: activators of adaptive XBP1 UPR arm, primary screen, cell-based, CHO-XBP1 luciferase reporter, luminescence, uHTS; IRE1-XBP1 UPR activation; percent of tunicamycin response, DMSO as zero; activation, % at 20 µM; 330,000 tested, 0.33% active; AID 463104, 2010;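 active = versus positive control, 20 µM dose yields 30% or more activation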;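 also: 100% = tunicamycin at 10 µg/mL and 0% = DMSO only wells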
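Assay system: CHO-XBP1 luciferase reporter cells; Schedule: 6 h treatment, 37 °C; Detection: glow luminescence from Steady-Glo reagent; Benchmarks: high control tunicamycin 10 µg/mL final, low control DMSO vehicle only.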
aDG glyco act: activators of alpha-DG glycosylation, primary screen, uHTS, Pro5-aDG cells, AlphaScreen | alpha-DG glycosylation AlphaScreen (IIH6); 0% Pro5, 100% B10-LARGE cell signal | activation, % at 10 µM | 360,000 tested, 0.22% active | AID 624168, 2012;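 active = activation of at least 8% versus controls, or a plate z-score of at least 8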;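 also: Pro5 are CHO cells carrying HIG-tagged alpha-DG that lacks glycosylation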
MPTP inh: mitochondrial permeability transition pore inhibitors, primary screen, biochemical, isolated mouse mitochondria, absorbance; 360,000 tested, 1.4% active; Ca2+ swelling absorbance, 30 min; inhibition, % at 10 µM; AID 602449, 2012;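 active = inhibition of 50% or more, scaled per plate between neutral and stimulator controls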;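 also: 0% = DMSO wells given calcium and 100% = 1 mM EGTA wells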
CHOP inhibitor: inhibitors of CHOP promoter induction, primary screen, cell-based, unfolded protein response, luciferase reporter; CHO-K1 CHOP-promoter luciferase, tunicamycin-induced, 15-18 h; inhibition, % at 10 µM; 220,000 tested, 3.8% active; AID 2732, 2010;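 active = compounds that reduced the stress-induced luciferase reporter signal by more than about 70% of percent inhibition, limit read from the data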;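 also: 0% = tunicamycin plus vehicle and 100% = wells without tunicamycin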
NR3A LBD binder: binders of NR3A ligand-binding domain, primary screen, biophysical, differential scanning fluorimetry, uHTS. Glutamate receptor ionotropic, NMDA 3A (GRIN3A) ligand-binding domain. NR3A LBD differential scanning fluorimetry, Tm shift; 0% = protein alone, 100% = glycine-bound protein. Tm shift relative to glycine control, % at 25 µM. 340,000 tested, 2.5% active. AID 1259313, 2017;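 active = melting temperature shift of at least 10% of the positive control shift, at one fixed dose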
CHOP UPR conf: activators of apoptotic CHOP UPR arm, confirmation, cell-based, CHO-CHOP luciferase reporter, single concentration; shares compounds with UPR CHOP act; activation, % at 10 µM; CHO-CHOP cells, CHOP-luciferase reporter luminescence; percent of tunicamycin response, DMSO as zero; 1,000 tested, 64% active; in the data active = activation above about 33%;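 also: 0% = DMSO wells and 100% = tunicamycin 10 µg/mL wells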
* marks the source's active call; other numbers are inactive results; nt = no result given. Most compounds without a hit are left out; they make up all but 5.6% or so of the library.

SMILES	UPR CHOP act	UPR XBP1 act	aDG glyco act	MPTP inh	CHOP inhibitor	NR3A LBD binder	CHOP UPR conf
O=C1CC(c2ccccc2)CC(O)=C1C=Nc1ccc(Cl)cc1 (stereo not given)	42.5*	25.9	0.5	1.2	83.0*	-1.3	29.0
O=C(CSc1nc2ccccc2c(=O)n1-c1ccccc1)N1CCCc2ccccc21	2.3	2.4	0.1	-0.4	12.6	-4.3	nt
Clc1ccc2nc(CSc3nnc(-c4c[nH]c5ccccc45)o3)cn2c1	nt	nt	0.0	6.7	nt	-7.1	nt
CCOC(=O)c1sc(N(Cc2ccccc2)C(=O)CCl)nc1C	49.0*	19.7	0.0	-1.2	nt	0.5	218.8*
O=C(Oc1oc(-c2ccco2)nc1C=Nc1ccc(Cl)cc1)c1ccco1	76.6*	8.7	-0.4	0.9	-11.0	-10.1	75.9*
O=C(CCl)Nc1c2c(nn1-c1ccccc1)CSC2	70.1*	-2.9	0.6	1.3	nt	0.5	3.3
Cc1ccc(C(=O)Oc2ccc(Cl)c3cccnc23)cc1[N+](=O)[O-]	81.2*	22.2	-0.3	0.5	-5.0	-1.1	65.1*
COc1cccc(NC(=O)CN(C)C(=O)CC2CC3CCC2C3)c1 (stereo not given)	-0.9	3.0	-0.1	-1.3	nt	0.6	nt
O=C(CCN1C(=O)/C(=C\c2ccccc2F)SC1=S)N1CCCCC1	43.5*	-5.7	0.2	1.7	nt	-3.1	37.3*
Cc1ccc(O)c(C(=O)CC(=O)c2ccc(Cl)cc2)c1	nt	nt	0.1	-1.3	nt	1.2	nt
N=C1N(/N=C/c2ccccc2)C(=Nc2ccccc2)C(=S)N1c1ccccc1	75.6*	4.4	0.0	-0.5	69.3	-3.7	8.1
S=C1SCN(CC2CC2)CN1CC1CC1	81.8*	1.0	0.0	0.2	-68.3	-3.7	86.0*
CS(=O)(=O)c1nc(-c2ccccc2)cc(-c2ccccc2)c1C#N	68.2*	9.9	2.1	-5.2	5.0	-0.2	47.0*
CC(C)(C)c1ccc2c(c1)OC(C(=O)N/N=C/c1ccc([N+](=O)[O-])o1)CO2 (stereo not given)	81.1*	2.0	0.5	38.3	13.6	-4.0	0.3
Cn1c(=NC(=O)CCl)sc2ccccc21	41.1*	-1.9	-0.4	0.4	nt	0.5	22.7
O=C(N/N=C/c1ccccn1)c1cc([N+](=O)[O-])cc([N+](=O)[O-])c1	45.4*	4.4	0.0	1.8	28.8	-2.5	64.6*
CCOC(=O)C1CCN(Cc2ccc3ccccc3c2)CC1	-1.9	-2.1	0.2	0.5	nt	0.6	nt
COc1cc(C(=O)Oc2c(CN3CCOCC3)cc(Cl)c3cccnc23)cc(OC)c1OC	62.2*	24.0	-0.2	-5.6	28.5	-2.1	56.0*
Oc1ccc(-c2cn3c(n2)SCC3)cc1O	51.6*	0.0	-0.1	3.4	-2.5	0.3	2.4
COc1ccccc1S(=O)(=O)N(C)C[C@H]1Oc2cc(C#CCC3CCCC3)ccc2S(=O)(=O)N([C@H](C)CO)C[C@H]1C	nt	nt	0.0	-0.2	nt	nt	nt
O=C(Nc1nc2c(Cl)cccc2s1)c1ccc(Br)o1	2.6	0.3	-0.1	3.6	68.6	-1.1	nt
CCc1cccc2sc(N3CCN(C(=O)c4ccc([N+](=O)[O-])o4)CC3)nc12	157.4*	-2.7	-0.1	-1.4	nt	-6.6	140.9*
C/C(=N\NC(=O)c1cccc2ccccc12)c1ccccn1	331.8*	1.4	-0.2	-1.0	nt	-0.8	339.4*
CCOc1ccc(-c2cc(C(=O)NCCCN3CCCC3)c3ccccc3n2)cc1	2.1	-1.9	1.0	3.9	nt	-0.7	nt
Cc1cc(C)c(C(=O)NC2CCCc3c2cnn3-c2ccc(C)c(C)c2)c(=O)[nH]1 (stereo not given)	4.1	-5.6	0.2	-0.1	nt	0.8	nt
SMILES	UPR CHOP act	UPR XBP1 act	aDG glyco act	MPTP inh	CHOP inhibitor	NR3A LBD binder	CHOP UPR conf
CC1CCCC(C)N1C(=O)c1cccc2c1-c1ccccc1/C2=N/O (stereo not given)	-2.8	-3.3	-0.2	1.8	45.0	-1.3	nt
CC1(C(=O)Nc2cccnc2)Cc2c(-c3ccc4c(c3)OCO4)ccnc2O1 (stereo not given)	nt	nt	0.0	-1.5	nt	nt	nt
O=c1/c(=C\c2cccnc2)sc2nc3ccccc3n12	nt	nt	0.1	-0.4	0.5	-0.9	nt
CCOC(=O)N1CCN(Cc2ccc(O)c3ncccc23)CC1	62.1*	24.8	nt	nt	7.4	-3.0	77.7*
CC1CN(C(=S)NC(=O)c2ccc(Cl)cc2)CC(C)O1 (stereo not given)	-1.4	-3.4	0.0	1.9	nt	2.9	nt
Oc1c(Cl)cc(CN2CCCCC2)c2cccnc12	83.6*	26.6	-0.2	-13.7	nt	nt	73.9*
CCCOc1ccc(N2C(=O)CC(N(O)c3ccccc3)C2=O)cc1 (stereo not given)	191.6*	4.7	0.3	1.9	10.8	-2.2	170.3*
COc1cc(/C=C/C(=O)OCC(=O)NCc2ccco2)ccc1O	1.3	-0.9	-0.3	0.2	nt	-4.8	nt
CC(C)N1C/C(=C/c2ccsc2)C(=O)/C(=C/c2ccsc2)C1	95.1*	0.7	-0.3	-0.8	65.5	-2.2	91.2*
O=S(=O)(Nc1cccc2ncccc12)c1cccs1	48.6*	-7.5	-0.2	0.2	nt	-1.3	-3.6
O=C(CN1C(=O)c2ccccc2S1(=O)=O)NCCSCc1ccccc1Cl	1.8	0.6	0.0	-1.3	nt	-0.1	nt
O=C(OCCc1ccccc1)c1cc(O)c(O)c(O)c1	117.6*	12.2	0.2	3.5	nt	-7.0	11.5
c1ccc(CCNc2nc(-c3ccccn3)nc3ccccc23)cc1	43.7*	14.2	0.3	42.2	80.9*	-4.4	30.2
CSc1nsc(SCC(=O)Nc2cccc(C(=O)O)c2)n1	1.1	-3.4	-0.1	1.3	nt	-1.9	nt
C=CCNC(=S)N/N=C/c1ccc(-c2cccc([N+](=O)[O-])c2)o1	0.0	17.7	0.2	3.8	36.4	-3.1	nt
Cc1ccc(S(=O)(=O)Nc2ccc3ccccc3c2[N+](=O)[O-])cc1	nt	nt	-0.1	26.5	nt	-14.4	nt
COc1ccc(-c2cc(C(F)F)n3ncc(C(=O)n4ccnc4C)c3n2)cc1	131.2*	-4.2	-0.3	-1.3	-324.5	2.5	135.3*
COCCNCc1ccccc1[N+](=O)[O-]	-0.4	-2.3	0.0	-0.9	nt	-0.6	nt
